# Results reported in ChEMBL document CHEMBL5724801, “EUbOPEN Chemogenomics Library - Multiplex” (2024).
# Values joined by “and” are separate entries in the source; they are usually repeats but may differ in a detail not shown here. Equal entries are not always repeated.
# System: Fibroblast
# Test: Multiplex assay against human fibroblast
# Format: toxicity, cell-based
# Outline: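 Tubulin, mitochondrial-mass and membrane-permeability phenotypes are per cents of healthy-nucleus cells. Cells were gated by CellPathfinder machine learning into Hoechst high-intensity objects or normal cells, normal cells into healthy, pyknosed or fragmented nuclei, and pyknosed cells into mitotic or apoptotic. Before that, live cells stained at seeding with Hoechst33342, BioTracker Green Microtubule Cytoskeleton Dye, MitoTracker Red and Annexin V Alexa Fluor 680 were imaged on a CQ1 microscope at 37°C and 5% CO2 after compound addition.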
# [1] = 12 h, 1 µM, compound concentration 1 uM
# [2] = 12 h, 10 µM, compound concentration 10 uM
# [3] = 24 h, 1 µM, compound concentration 1 uM
# [4] = 24 h, 10 µM, compound concentration 10 uM
# [5] = 48 h, 1 µM, compound concentration 1 uM
# [6] = 48 h, 10 µM, compound concentration 10 uM
smiles,measurement,setting,value
CSc1nc(NC2CCCC2)c([N+](=O)[O-])c(NC2CCCC2)n1 [GS-39783],Population Apoptotic (%),[1],50% and 39%
same,Population Fragmented Nuclei (%),[1],16% and 28%
same,Population Healthy Nuclei (%),[1],66% and 46%
same,Population Hoechst High Intensity Objects (%),[1],3% and 5%
same,Population Membrane Permeable-Phenotype (%),[1],2% and 10%
same,Population Mitochondria Different-Phenotype (%),[1],6% and 10%
same,Population Mitotic Cells (%),[1],50% and 60%
same,Population Normal (%),[1],96% and 94%
same,Population Pyknosed Nuclei (%),[1],16% and 25%
same,Population Tubulin-Different-Phenotype (%),[1],29% and 57%
same,Total Cell Count,[1],137 and 135
same,Population Apoptotic (%),[2],54% and 36%
same,Population Fragmented Nuclei (%),[2],16% and 25%
same,Population Healthy Nuclei (%),[2],62% and 52%
same,Population Hoechst High Intensity Objects (%),[2],5% and 6%
same,Population Membrane Permeable-Phenotype (%),[2],0% and 4%
same,Population Mitotic Cells (%),[2],45% and 63%
same,Population Normal (%),[2],94% and 93%
same,Population Pyknosed Nuclei (%),[2],21%
same,Population Tubulin-Different-Phenotype (%),[2],39% and 70%
same,Total Cell Count,[2],184 and 165
same,Population Apoptotic (%),[3],30% and 32%
same,Population Fragmented Nuclei (%),[3],12% and 31%
same,Population Healthy Nuclei (%),[3],69% and 44%
same,Population Hoechst High Intensity Objects (%),[3],2%
same,Population Membrane Permeable-Phenotype (%),[3],3% and 10%
same,Population Mitochondria Different-Phenotype (%),[3],4% and 12%
same,Population Mitotic Cells (%),[3],69% and 67%
same,Population Normal (%),[3],97%
same,Population Pyknosed Nuclei (%),[3],17% and 23%
same,Population Tubulin-Different-Phenotype (%),[3],27% and 60%
same,Total Cell Count,[3],132 and 133
same,Population Apoptotic (%),[4],58% and 36%
same,Population Fragmented Nuclei (%),[4],17% and 25%
same,Population Healthy Nuclei (%),[4],65% and 52%
same,Population Hoechst High Intensity Objects (%),[4],2% and 7%
same,Population Membrane Permeable-Phenotype (%),[4],0% and 6%
same,Population Mitochondria Different-Phenotype (%),[4],4% and 10%
same,Population Mitotic Cells (%),[4],41% and 63%
same,Population Normal (%),[4],97% and 92%
same,Population Pyknosed Nuclei (%),[4],17% and 21%
same,Population Tubulin-Different-Phenotype (%),[4],33% and 57%
same,Total Cell Count,[4],172 and 164
same,Population Apoptotic (%),[5],70% and 33%
same,Population Fragmented Nuclei (%),[5],22% and 41%
same,Population Healthy Nuclei (%),[5],69% and 44%
same,Population Hoechst High Intensity Objects (%),[5],4% and 3%
same,Population Mitochondria Different-Phenotype (%),[5],5% and 14%
same,Population Mitotic Cells (%),[5],30% and 66%
same,Population Normal (%),[5],95% and 96%
same,Population Pyknosed Nuclei (%),[5],7% and 14%
same,Population Tubulin-Different-Phenotype (%),[5],29% and 60%
same,Total Cell Count,[5],134 and 129
same,Population Apoptotic (%),[6],66% and 60%
same,Population Fragmented Nuclei (%),[6],19% and 40%
same,Population Healthy Nuclei (%),[6],65% and 46%
same,Population Hoechst High Intensity Objects (%),[6],2% and 6%
same,Population Membrane Permeable-Phenotype (%),[6],1% and 6%
same,Population Mitochondria Different-Phenotype (%),[6],5% and 7%
same,Population Mitotic Cells (%),[6],33% and 40%
same,Population Normal (%),[6],97% and 93%
same,Population Pyknosed Nuclei (%),[6],14% and 13%
same,Population Tubulin-Different-Phenotype (%),[6],41% and 60%
same,Total Cell Count,[6],168 and 193
CC(C)c1noc(N2CCC(COc3ccc(-c4ccc(S(C)(=O)=O)cc4)nc3)CC2)n1 [GSK-1292263],Population Apoptotic (%),[1],38% and 29%
same,Population Fragmented Nuclei (%),[1],14% and 18%
same,Population Healthy Nuclei (%),[1],74% and 50%
same,Population Hoechst High Intensity Objects (%),[1],2% and 6%
same,Population Membrane Permeable-Phenotype (%),[1],0% and 4%
same,Population Mitochondria Different-Phenotype (%),[1],1% and 5%
same,Population Mitotic Cells (%),[1],61% and 70%
same,Population Normal (%),[1],97% and 93%
same,Population Pyknosed Nuclei (%),[1],11% and 31%
same,Population Tubulin-Different-Phenotype (%),[1],21% and 41%
same,Total Cell Count,[1],189 and 149
same,Population Apoptotic (%),[2],39% and 35%
same,Population Healthy Nuclei (%),[2],65% and 45%
same,Population Hoechst High Intensity Objects (%),[2],3% and 2%
same,Population Membrane Permeable-Phenotype (%),[2],1% and 6%
same,Population Mitochondria Different-Phenotype (%),[2],5% and 10%
same,Population Mitotic Cells (%),[2],60% and 64%
same,Population Normal (%),[2],96% and 97%
same,Population Pyknosed Nuclei (%),[2],26% and 27%
same,Population Tubulin-Different-Phenotype (%),[2],39% and 61%
same,Total Cell Count,[2],162 and 145
same,Population Apoptotic (%),[3],50% and 44%
same,Population Fragmented Nuclei (%),[3],9% and 20%
same,Population Healthy Nuclei (%),[3],78% and 53%
same,Population Hoechst High Intensity Objects (%),[3],3% and 7%
same,Population Membrane Permeable-Phenotype (%),[3],1% and 4%
same,Population Mitochondria Different-Phenotype (%),[3],0% and 2%
same,Population Mitotic Cells (%),[3],50% and 55%
same,Population Normal (%),[3],96% and 92%
same,Population Pyknosed Nuclei (%),[3],11% and 25%
same,Population Tubulin-Different-Phenotype (%),[3],17% and 41%
same,Total Cell Count,[3],182 and 142
same,Population Apoptotic (%),[4],52% and 46%
same,Population Fragmented Nuclei (%),[4],12% and 21%
same,Population Healthy Nuclei (%),[4],67% and 55%
same,Population Hoechst High Intensity Objects (%),[4],2% and 3%
same,Population Membrane Permeable-Phenotype (%),[4],1% and 10%
same,Population Mitochondria Different-Phenotype (%),[4],5% and 10%
same,Population Mitotic Cells (%),[4],47% and 53%
same,Population Normal (%),[4],97% and 96%
same,Population Pyknosed Nuclei (%),[4],20% and 23%
same,Population Tubulin-Different-Phenotype (%),[4],50% and 56%
same,Total Cell Count,[4],168 and 123
same,Population Apoptotic (%),[5],66% and 54%
same,Population Fragmented Nuclei (%),[5],19% and 27%
same,Population Healthy Nuclei (%),[5],74% and 47%
same,Population Hoechst High Intensity Objects (%),[5],3% and 8%
same,Population Membrane Permeable-Phenotype (%),[5],0% and 13%
same,Population Mitochondria Different-Phenotype (%),[5],1% and 4%
same,Population Mitotic Cells (%),[5],33% and 45%
same,Population Normal (%),[5],96% and 91%
same,Population Tubulin-Different-Phenotype (%),[5],22% and 55%
same,Total Cell Count,[5],193 and 156
same,Population Apoptotic (%),[6],63% and 50%
same,Population Fragmented Nuclei (%),[6],13% and 31%
same,Population Healthy Nuclei (%),[6],65% and 51%
same,Population Hoechst High Intensity Objects (%),[6],2% and 0%
same,Population Membrane Permeable-Phenotype (%),[6],0% and 9%
same,Population Mitochondria Different-Phenotype (%),[6],8% and 14%
same,Population Mitotic Cells (%),[6],36% and 50%
same,Population Normal (%),[6],97% and 100%
same,Population Pyknosed Nuclei (%),[6],20% and 17%
same,Population Tubulin-Different-Phenotype (%),[6],48% and 76%
same,Total Cell Count,[6],164 and 125
